Activity calls are given as the source filed them. The rule behind the calls is not given here.
Experiments:
[1] = target: T1, Amyloid-beta precursor protein (Homo sapiens, UniProt P05067); details: at 20 µM
[2] = target: T1, Amyloid-beta precursor protein
[3] = Antioxidant activity assessed as trolox equivalent of AAPH radical scavenging activity at 10 uM preincubated for 10 mins followed by AAPH challenge measured every min for 120 mins by ORAC-FL assay; format: functional
In short: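 Test compound and fluorescein (70 nM final) in 75 mM phosphate buffer pH 7.4, preincubated 10 min at 37 °C, then AAPH (40 mM solution) added. Fluorescence read every minute for 120 min (ex 485/em 520 nm). Curves normalized to buffer blank. […] Triplicate wells, at least three independent runs.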

[4] = Permeability of the compound at 100 ug/mL after 10 hrs by PAMPA; format: ADME; details: read-out: permeability
In short: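 PAMPA-BBB: filter coated with porcine brain lipid in dodecane (20 mg/mL); acceptor is PBS/EtOH 7:3. Compound taken from 5 mg/mL DMSO stock and diluted to 100 μg/mL final in PBS/EtOH, then incubated 10 h at 25 °C. Acceptor concentration measured by UV at five wavelengths, four wells, at least three runs; Pe calculated by equation.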

[5] = target: T1, Amyloid-beta precursor protein; assay: Induction of disaggregation of Cu2+-induced amyloid beta (1 to 42) fibril (unknown origin) at 50 uM after 24 hrs by thioflavin T fluorescence assay relative to control
In short: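 Aβ1−42 (25 μM final) in 20 μM HEPES pH 6.6, 150 μM NaCl, preincubated with Cu2+ (25 μM) for 24 h at 37 °C. Compound (50 μM final) then added for another 24 h at 37 °C. Sample diluted into 50 mM glycine−NaOH pH 8.0 with 5 μM ThT; fluorescence read after 5 min at ex 450/em 485 nm.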

[6] = target: T1, Amyloid-beta precursor protein; assay: Inhibition of Cu2+-induced amyloid beta (1 to 42) aggregation (unknown origin) at 50 uM after 24 hrs by thioflavin T fluorescence assay relative to untreated control
In short: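 Aβ1−42 (25 μM final) in 20 μM HEPES pH 6.6, 150 μM NaCl, with Cu2+ (25 μM final) and compound (50 μM final). Incubated at 37 °C for 24 h, then diluted into 50 mM glycine−NaOH pH 8.0 with 5 μM ThT. Fluorescence read at ex 450/em 485 nm after 5 min; inhibition calculated as (1 − IFi/IFc) × 100 after background subtraction.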

[7] = target: T1, Amyloid-beta precursor protein; assay: Induction of disaggregation of self-mediated amyloid beta (1 to 42) fibril (unknown origin) at 25 uM after 24 hrs by thioflavin T fluorescence assay relative to control
[8] = target: T1, Amyloid-beta precursor protein; assay: Induction of disaggregation of self-mediated amyloid beta (1 to 42) fibril (unknown origin) at 25 uM after 24 hrs by transmission electron microscopic analysis
[9] = Metal chelating activity of the compound assessed as Zn2+ complex formation at 20 uM after 30 mins by UV-vis spectrometry; format: functional
In short: (§1)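 Absorption spectra of compound (20 μM final) alone or with metal salt (40 μM final; CuSO4, FeSO4 or ZnCl2) after 30 min in 20% ethanol/buffer (20 mM HEPES, 150 mM NaCl, pH 7.4). Recorded at room temperature by UV−vis.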

[10] = target: T1, Amyloid-beta precursor protein; assay: Inhibition of amyloid beta (1 to 42) fibril formation (unknown origin) at 20 uM after 24 hrs by transmission electron microscopic analysis
In short: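 Aβ1−42 (25 μM) incubated with compound (20 μM) at 37 °C for 24 h in 10 mM phosphate pH 7.4. Grid loaded for 2 min, stained with 1% uranyl acetate for 2 min, and imaged by TEM.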

[11] = Metal chelating activity of the compound assessed as Cu2+ complex formation by Job's method; format: functional
In short: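 Job's method: solutions held at constant total compound + CuSO4 concentration with varied mole fraction, in ethanol/HEPES buffer pH 7.4. UV absorbance change plotted against mole fraction; stoichiometry taken from the intersection of the straight lines.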

[12] = Metal chelating activity of the compound assessed as Fe3+ complex formation at 20 uM after 30 mins by UV-vis spectrometry; format: functional
SH-SY5Y = assay: Antioxidant activity in human SH-SY5Y cells assessed as decrease in t-BuOOH-induced intracellular ROS production at 2.5 to 10 uM incubated for 24 hrs prior to t-BuOOH challenge measured after 30 mins by DCFHDA-based fluorescence assay; format: functional, cell-based
In short: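 SH-SY5Y cells (DMEM, 10% FCS, 37 °C, 5% CO2) seeded 1 × 10^4/well and grown 24 h. Compound added for 24 h; Trolox control at 5, 10, 20 μM. Cells are then washed, loaded with 5 μM DCFH-DA in PBS for 30 min, and challenged with 0.1 mM t-BuOOH for 30 min. Fluorescence read at ex 485/em 535 nm. Result is % of control by formula; three independent experiments in sextuplicate.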

[13] = Metal chelating activity of the compound assessed as Fe2+ complex formation at 20 uM after 30 mins by UV-vis spectrometry; format: functional
In short: as §1

[14] = Metal chelating activity of the compound assessed as Cu2+ complex formation at 20 uM after 30 mins by UV-vis spectrometry; format: functional
In short: as §1

[15] = target: T1, Amyloid-beta precursor protein; assay: Inhibition of Cu2+-induced amyloid beta (1 to 42) aggregation (unknown origin) at 50 uM after 24 hrs by transmission electron microscopic analysis
In short: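 Aβ1−42 (25 μM) with Cu2+ (25 μM) and compound (50 μM) in HEPES pH 6.6/150 μM NaCl, incubated at 37 °C for 24 h. Aliquots put on carbon-coated grid for 2 min, stained with 1% uranyl acetate for 2 min, and imaged by TEM.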

[16] = target: T1, Amyloid-beta precursor protein; assay: Induction of disaggregation of Cu2+-induced amyloid beta (1 to 42) fibril (unknown origin) at 50 uM after 24 hrs by transmission electron microscopic analysis
In short: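 Cu2+-induced fibrils formed from Aβ1−42 (25 μM) with Cu2+ (25 μM) at 37 °C for 24 h in HEPES pH 6.6/NaCl, then treated with compound (50 μM) at 37 °C for 24 h. Aliquots placed on carbon-coated grid for 2 min, stained with 1% uranyl acetate for 2 min, and imaged by TEM.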

Acetylcholinesterase = Acetylcholinesterase (Electrophorus electricus, UniProt O42275); assay: Inhibition of electric eel AChE using acetylthiocholine chloride as substrate preincubated for 15 mins followed by substrate addition measured every 1 min by Ellman's method
Sequence of Acetylcholinesterase (O42275 whole entry): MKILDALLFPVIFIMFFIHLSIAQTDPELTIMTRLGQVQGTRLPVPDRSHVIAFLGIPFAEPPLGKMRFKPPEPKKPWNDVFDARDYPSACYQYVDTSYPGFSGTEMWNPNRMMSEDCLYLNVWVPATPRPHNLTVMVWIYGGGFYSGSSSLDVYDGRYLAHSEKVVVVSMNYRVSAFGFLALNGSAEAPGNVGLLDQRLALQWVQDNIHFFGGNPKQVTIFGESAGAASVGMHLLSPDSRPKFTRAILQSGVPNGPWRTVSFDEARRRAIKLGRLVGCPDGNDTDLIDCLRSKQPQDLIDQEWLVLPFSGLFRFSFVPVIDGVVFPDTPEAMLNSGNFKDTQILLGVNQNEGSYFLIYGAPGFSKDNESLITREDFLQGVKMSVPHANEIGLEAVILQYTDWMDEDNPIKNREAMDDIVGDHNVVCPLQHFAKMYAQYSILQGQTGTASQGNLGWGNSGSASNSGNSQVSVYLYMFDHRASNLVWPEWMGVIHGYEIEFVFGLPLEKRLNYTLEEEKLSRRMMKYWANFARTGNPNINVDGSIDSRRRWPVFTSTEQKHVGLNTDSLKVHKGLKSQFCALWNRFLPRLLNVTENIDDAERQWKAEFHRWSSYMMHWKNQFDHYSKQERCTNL
In short: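 Ellman method in 0.1 M potassium phosphate buffer, pH 8.0, 1 mL assay containing DTNB and thiocholine substrate (each 50 μL of 0.01 M stock). Enzyme (AChE stock 2.0 units/mL) preincubated with compound 15 min at 37 °C, then substrate added. A412 read at 1 min intervals at 37 °C. Each concentration in triplicate. IC50 from at least three experiments.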

T1 sequence (P05067 whole entry): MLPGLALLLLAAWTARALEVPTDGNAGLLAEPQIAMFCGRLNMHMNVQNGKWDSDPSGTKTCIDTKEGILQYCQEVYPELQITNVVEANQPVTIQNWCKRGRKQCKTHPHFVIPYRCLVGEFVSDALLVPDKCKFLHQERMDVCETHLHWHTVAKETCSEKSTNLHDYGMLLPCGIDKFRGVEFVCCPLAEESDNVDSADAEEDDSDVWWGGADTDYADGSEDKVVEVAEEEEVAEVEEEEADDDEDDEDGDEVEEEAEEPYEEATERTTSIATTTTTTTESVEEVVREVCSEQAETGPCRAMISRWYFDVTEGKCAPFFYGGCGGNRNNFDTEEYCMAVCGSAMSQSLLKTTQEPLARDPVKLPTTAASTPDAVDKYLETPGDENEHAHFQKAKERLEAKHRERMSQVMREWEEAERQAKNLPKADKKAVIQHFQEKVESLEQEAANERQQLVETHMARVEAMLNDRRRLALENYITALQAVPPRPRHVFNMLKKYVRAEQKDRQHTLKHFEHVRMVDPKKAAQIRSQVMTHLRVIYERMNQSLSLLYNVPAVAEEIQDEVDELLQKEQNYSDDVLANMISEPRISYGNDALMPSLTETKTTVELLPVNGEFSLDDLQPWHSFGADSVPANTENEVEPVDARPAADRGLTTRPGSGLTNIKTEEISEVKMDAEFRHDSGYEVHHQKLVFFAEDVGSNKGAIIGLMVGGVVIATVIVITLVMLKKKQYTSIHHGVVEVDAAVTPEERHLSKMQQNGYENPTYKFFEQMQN

inhibition [1]	IC50 [2]	SMILES	Activity [3]	also measured
50.2%	18.4 µM	COc1cc(/C=C/c2ccc(NCc3cc(NC(C)C)ccc3O)cc2)cc(OC)c1	2.73 equiv	–
18.1%	–	COc1cc(/C=C/c2ccc(NCc3cccc(OC)c3O)cc2)cc(OC)c1	4.54 equiv	–
67%	10.3 µM	COc1cc(/C=C/c2ccc(NCc3cc(NCC(C)C)ccc3O)cc2)cc(OC)c1	4.51 equiv	–
71.5%	7.06 µM	O=[N+]([O-])c1ccc(O)c(CNc2ccc(/C=C/c3cc(O)cc(O)c3)cc2)c1	4.23 equiv	–
46.5%	–	COc1cc(/C=C/c2ccc(NCc3cc([N+](=O)[O-])ccc3O)cc2)cc(OC)c1	2.51 equiv	–
24.1%	–	COc1cc(/C=C/c2ccc(NCc3c[nH]c4ccccc34)cc2)cc(OC)c1	3.67 equiv	–
3.98%	–	COc1cc(/C=C/c2ccc(NCc3ccc(OC)cc3O)cc2)cc(OC)c1	3.32 equiv	–
20.7%	–	COc1cc(/C=C/c2ccc(NCc3ccccc3O)cc2)cc(OC)c1	3.67 equiv	–
31.3%	–	COc1cc(/C=C/c2ccc(NCc3cc(Cl)ccc3O)cc2)cc(OC)c1	4.12 equiv	–
62.5%	13.1 µM	CCCNc1ccc(O)c(CNc2ccc(/C=C/c3cc(OC)cc(OC)c3)cc2)c1	2.91 equiv	–

The remaining lines, values behind:

SMILES	inhibition [1]	IC50 [2]	Activity [3]	also measured
CN(C)c1ccccc1CNc1ccc(/C=C/c2cc(O)cc(O)c2)cc1	62.4%	14.2 µM	3.57 equiv	–
CN(C)c1ccc(O)c(CNc2ccc(/C=C/c3cc(O)cc(O)c3)cc2)c1.Cl	–	–	–	Papp at 10 h, 100 ug/mL [4]: 2.55 ×10⁻⁶ cm/s
COc1cc(/C=C/c2ccc(NCc3cc[nH]c3)cc2)cc(OC)c1	13.6%	–	3.51 equiv	–
Oc1ccc(/C=C/c2cc(O)cc(O)c2)cc1	69.7%	–	–	Activity [5]: 86.4%; inhibition [6]: 78.9%; Activity [7]: 61%; Activity [8]: Active
Oc1cc(O)cc(/C=C/c2ccc(NCc3ccccc3O)cc2)c1	68.1%	10.2 µM	6.27 equiv	–
COc1cc(/C=C/c2ccc(NCc3cc(N(C)C)ccc3O)cc2)cc(OC)c1	79.5%	–	4.72 equiv	Activity [9]: Active; Activity [5]: 88.8%; inhibition [10]: Active; inhibition [6]: 87.5%; Activity [11]: Active; Activity [12]: Active; Activity (SH-SY5Y): Active; Activity [13]: Active; Activity [14]: Active; Activity [7]: 67%; inhibition [15]: Active; Activity [8]: Active; Activity [16]: Active
COc1cc(/C=C/c2ccc(NCc3ccccc3N(C)C)cc2)cc(OC)c1	7.17%	–	5.87 equiv	–
COc1ccc(/C=C/c2ccc(NCc3cc(N(C)C)ccc3O)cc2)cc1	71.2%	12.2 µM	2.37 equiv	–
COc1cc(/C=C/c2ccc(NCc3ccccc3OC)cc2)cc(OC)c1	6.9%	–	3.67 equiv	–
COc1cc(/C=C/c2ccc(NCc3cc(N(C)C)ccc3O)cc2)cc(OC)c1.Cl	–	–	–	Papp at 10 h, 100 ug/mL [4]: 7.13 ×10⁻⁶ cm/s
Oc1cc(O)cc(/C=C/c2ccc(NCc3cccc(O)c3O)cc2)c1	78.8%	7.87 µM	3.26 equiv	–
Oc1c(I)cc(Cl)c2cccnc12	37.8%	–	–	Activity [5]: 41%; inhibition [6]: 70.9%; Activity [7]: 16.5%; Activity [8]: Active
CN(C)c1ccc(O)c(CNc2ccc(/C=C/c3cc(O)cc(O)c3)cc2)c1	78.1%	–	4.7 equiv	Activity [9]: Active; Activity [5]: 85.9%; inhibition [10]: Active; inhibition [6]: 94.2%; Activity [11]: Active; Activity [12]: Active; Activity (SH-SY5Y): Active; Activity [13]: Active; Activity [14]: Active; Activity [7]: 82%; inhibition [15]: Active; Activity [8]: Active; Activity [16]: Active
C#CCN[C@@H]1CCc2ccc(OC(=O)N(C)CC)cc21 [LADOSTIGIL]	–	–	–	IC50 (Acetylcholinesterase): 50 µM
CN(C)c1ccc(/C=C/c2ccc(NCc3cc(N(C)C)ccc3O)cc2)cc1	69.1%	10.7 µM	3.86 equiv	–
